Results: ChEMBL document CHEMBL2169868, “Flavone-based novel antidiabetic and antidyslipidemic agents” (J Med Chem, 2012)
Active and inactive are the calls of the source. No cut-off for these calls is given here.

Assays:
[1] = Elimination half life in Sprague-Dawley rat at 25 mg/kg, po by LC-MS/MS method; type: ADME, organism-based; set-up: dose 25 mg/kg, route oral; conditions: in vivo, read-out: beta t1/2 (converted)
In short: (§1)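 Male Sprague−Dawley rats given a single 25 mg/kg oral dose (aqueous 0.5% methyl cellulose suspension for one compound). Blood drawn from 0.08 to 48 h. LC-MS/MS, linear range 0.78−400 ng/mL.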

[2] = test system: Rattus norvegicus; test: AUC in Sprague-Dawley rat at 25 mg/kg, po by LC-MS/MS method; conditions: in vivo
[3] = test system: Mus musculus; test: Antidyslipidemic activity in diabetic C57BL/KsJ db/db mouse model assessed as reduction in plasma cholesterol level at 25 mg/kg, po qd for 10 days; type: functional; set-up: scale not given: the % may be the effect or the level left
In short: (§2)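 db/db mice (blood glucose 200−350, TG 170−250, cholesterol 170−250, HDL-C 32−40 mg/dL) dosed orally at 25 mg/kg daily for 10 days; retro-orbital blood taken on day 11 for plasma TG, cholesterol and HDL-C (and HDL-C/CHOL ratio); mean % change versus vehicle control, 5 mice per group; Student t test.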

[4] = test system: Mus musculus; test: Antidiabetic activity in diabetic C57BL/KsJ db/db mouse model assessed as improvement in glucose tolerance in hyperglycemia at 1 mg/kg, po measured 2 hrs post dose; type: functional
[5] = test system: Mus musculus; test: Reduction in body weight in diabetic C57BL/KsJ db/db mouse model in hyperglycemia at 25 mg/kg, po qd for 10 days relative to untreated control; type: functional
In short: (§3)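 db/db mice (C57BL/KsJ, 12−18 weeks, 40−50 g, glucose 200−350 mg/dL), housed at 23 ± 2.0 °C on a 12 h light cycle. Oral dosing daily for 10 days. Blood glucose checked each morning through day 9. Body weight recorded daily from day 1 to day 10. Mean % change versus vehicle, 5 mice per group; Student t test.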

[6] = test system: Rattus norvegicus; test: AUC in Sprague-Dawley rat at 2.5 mg/kg, iv by LC-MS/MS method; conditions: in vivo
[7] = test system: Mus musculus; test: Antidiabetic activity in diabetic C57BL/KsJ db/db mouse model assessed as reduction in postprandial glucose level in hyperglycemia at 10 mg/kg, po measured 2 hrs post dose; type: functional; set-up: scale not given: the % may be the effect or the level left
In short: (§4)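 db/db mice (C57BL/KsJ, 12−18 weeks, 40−50 g; selected by glucose 200−350 mg/dL) dosed orally daily for 10 consecutive days at 1, 3, 10, 25 or 50 mg/kg; postprandial blood glucose profile recorded on day 6 with food access interrupted; mean % change versus vehicle in 5 animals per group; Student t test.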

[8] = Cmax in Sprague-Dawley rat at 25 mg/kg, po by LC-MS/MS method; type: ADME, organism-based; set-up: dose 25 mg/kg, route oral; conditions: in vivo; in short: as §1
[9] = test system: Mus musculus; test: Antidyslipidemic activity in diabetic C57BL/KsJ db/db mouse model assessed as increase in plasma HDL-cholesterol level at 25 mg/kg, po qd for 10 days; type: functional; in short: as §2
[10] = test system: Mus musculus; test: Antidiabetic activity in diabetic C57BL/KsJ db/db mouse model assessed as improvement in glucose tolerance in hyperglycemia at 10 mg/kg, po measured 2 hrs post dose; type: functional
[11] = Oral bioavailability in Sprague-Dawley rat at 25 mg/kg by LC-MS/MS method; type: ADME, organism-based; conditions: in vivo; in short: as §1
[12] = Elimination half life in Sprague-Dawley rat at 2.5 mg/kg, iv by LC-MS/MS method; type: ADME, organism-based; set-up: dose 2.5 mg/kg, route intravenous; conditions: in vivo, read-out: beta t1/2 (converted)
In short: (§5)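 Male Sprague−Dawley rats given a single 2.5 mg/kg iv dose; one formulation was DMF/PG/water (2:4:4), 0.2 μ filtered. Blood drawn from 0.08 to 48 h. Plasma assayed by LC-MS/MS with linear range 0.78−400 ng/mL.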

[13] = test system: Mus musculus; test: Antidiabetic activity in diabetic C57BL/KsJ db/db mouse model assessed as reduction in postprandial glucose level in hyperglycemia at 3 mg/kg, po measured 2 hrs post dose; type: functional; set-up: scale not given: the % may be the effect or the level left; in short: as §4
[14] = test system: Mus musculus; test: Antidyslipidemic activity in diabetic C57BL/KsJ db/db mouse model assessed as increase in plasma HDL-C/cholesterol ratio at 25 mg/kg, po qd for 10 days; type: functional; in short: as §2
[15] = test system: Mus musculus; test: Antidiabetic activity in diabetic C57BL/KsJ db/db mouse model assessed as reduction in postprandial glucose level in hyperglycemia at 50 mg/kg, po measured 2 hrs post dose; set-up: scale not given: the % may be the effect or the level left
[16] = test system: Mus musculus; test: Antihyperglycemic activity in diabetic C57BL/KsJ db/db mouse model assessed as reduction in plasma insulin level in hyperglycemia at 25 mg/kg, po qd for 10 days; type: functional; set-up: scale not given: the % may be the effect or the level left
In short: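 db/db mice dosed orally every day for 10 days. On day 11, retro-orbital blood was drawn and plasma insulin measured. Mean % change versus vehicle-treated control, 5 mice per group; Student t test.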

[17] = Cmax in Sprague-Dawley rat at 2.5 mg/kg, iv by LC-MS/MS method; type: ADME, organism-based; set-up: dose 2.5 mg/kg, route intravenous; conditions: in vivo; in short: as §5
[18] = test system: Mus musculus; test: Antihyperglycemic activity in diabetic C57BL/KsJ db/db mouse model assessed as improvement in glucose tolerance in hyperglycemia at 25 mg/kg, po qd for 10 days; type: functional
In short: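 Male/female C57BL/KsJ db/db mice, 12−18 weeks, 40−50 g, selected for glucose 200−350 mg/dL. Oral dosing daily for 10 days. OGTT on day 10 after an overnight fast: compound at −30 min, then 3 g/kg oral glucose at 0 min. Glucose read at 30, 60, 90 and 120 min. AUC taken versus vehicle, 5 mice per group.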

[19] = Plasma clearance in Sprague-Dawley rat at 2.5 mg/kg, iv by LC-MS/MS method; type: ADME, organism-based; set-up: dose 2.5 mg/kg, route intravenous; in short: as §5
[20] = test system: Mus musculus; test: Antidyslipidemic activity in diabetic C57BL/KsJ db/db mouse model assessed as reduction in plasma triglyceride level at 25 mg/kg, po qd for 10 days; type: functional; set-up: scale not given: the % may be the effect or the level left; in short: as §2
[21] = test system: Mus musculus; test: Antidiabetic activity in diabetic C57BL/KsJ db/db mouse model assessed as improvement in glucose tolerance in hyperglycemia at 3 mg/kg, po measured 2 hrs post dose; type: functional
[22] = test system: Rattus norvegicus; test: Volume of distribution in Sprague-Dawley rat at 25 mg/kg, po by LC-MS/MS method; type: ADME, organism-based; set-up: dose 25 mg/kg, route oral; conditions: in vivo; in short: as §1
[23] = Plasma clearance in Sprague-Dawley rat at 25 mg/kg, po by LC-MS/MS method; type: ADME, organism-based; set-up: dose 25 mg/kg, route oral; in short: as §1
[24] = test system: Mus musculus; test: Antidiabetic activity in diabetic C57BL/KsJ db/db mouse model assessed as improvement in glucose tolerance in hyperglycemia at 100 mg/kg, po measured 2 hrs post dose; type: functional
[25] = test system: Mus musculus; test: Antidiabetic activity in diabetic C57BL/KsJ db/db mouse model assessed as reduction in postprandial glucose level in hyperglycemia at 1 mg/kg, po measured 2 hrs post dose; type: functional; set-up: scale not given: the % may be the effect or the level left; in short: as §4
[26] = test system: Mus musculus; test: Antidiabetic activity in diabetic C57BL/KsJ db/db mouse model assessed as improvement in glucose tolerance in hyperglycemia at 25 mg/kg, po measured 2 hrs post dose; type: functional
[27] = test system: Mus musculus; test: Antidiabetic activity in diabetic C57BL/KsJ db/db mouse model assessed as reduction in postprandial glucose level in hyperglycemia at 25 mg/kg, po measured 2 hrs post dose; type: functional; set-up: scale not given: the % may be the effect or the level left; in short: as §4
[28] = Tmax in Sprague-Dawley rat at 25 mg/kg, po by LC-MS/MS method; type: ADME, organism-based; set-up: dose 25 mg/kg, route oral; conditions: in vivo; in short: as §1
[29] = test system: Mus musculus; test: Antihyperglycemic activity in diabetic C57BL/KsJ db/db mouse model assessed as reduction in hyperglycemia at 25 mg/kg, po qd for 10 days; type: functional; set-up: scale not given: the % may be the effect or the level left; in short: as §3
[30] = Volume of distribution in Sprague-Dawley rat at 2.5 mg/kg, iv by LC-MS/MS method; type: ADME, organism-based; set-up: dose 2.5 mg/kg, route intravenous; conditions: in vivo; in short: as §5
[31] = Mean residence time in Sprague-Dawley rat at 2.5 mg/kg, iv by LC-MS/MS method; type: ADME, organism-based; set-up: dose 2.5 mg/kg, route intravenous; conditions: in vivo; in short: as §5
[32] = Mean residence time in Sprague-Dawley rat at 25 mg/kg, po by LC-MS/MS method; type: ADME, organism-based; set-up: dose 25 mg/kg, route oral; conditions: in vivo; in short: as §1

CC(C)NC[C@H](O)COc1ccc2c(=O)cc(-c3cc(O)cc(O)c3)oc2c1
half-life [1]: 3.39 h | AUC [2]: 39.5 ng·h/mL | Activity [3]: 27% | Activity [4]: 12% | Activity [5]: inactive | AUC [6]: 756 ng·h/mL | Activity [7]: 31.2% | Cmax [8]: 21.2 ng/mL | Activity [9]: 23.1% | Activity [10]: 30.7% | bioavailability [11]: 0.52% | half-life [12]: 4.83 h | Activity [13]: 27.1% | Percent increase in HDL-C/cholesterol ratio vs vehicle [14]: 68.7 | Activity [15]: 35.4% | Activity [16]: 39.2% | Cmax [17]: 1810 ng/mL | Activity [18]: 29.7% | clearance [19]: 55 mL/min/kg | Activity [20]: 21% | Activity [21]: 19.7% | Vd [22]: 16.18 L/kg | CL/F [23]: 54.5 mL/min/kg | Activity [24]: 49.2% | Activity [25]: 12.1% | Activity [26]: 41.1% | Activity [27]: 31.6% | Tmax [28]: 0.33 h | Activity [29]: 45.6% | Vd [30]: 16.2 L/kg | MRT [31]: 4.9 h | MRT [32]: 5.96 h
